Reference: ChEMBL document CHEMBL5058577, “EUbOPEN Chemogenomics Library 2 (Multiplex)” (2022)

Tested on: HEK-293T
Test: Multiplex assay against HEK293T
Assay type: toxicity, cell-based
Conditions: human
In short: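 Imaging took place on a CQ1 microscope at 37°C and 5% CO2 once compound had been added to live cells stained at seeding with Hoechst33342, BioTracker Green Microtubule Cytoskeleton Dye, MitoTracker Red and Annexin V Alexa Fluor 680. CellPathfinder machine-learning gating classed cells as Hoechst high-intensity objects or normal cells, classed normal cells as having healthy, pyknosed or fragmented nuclei, and classed pyknosed cells as mitotic or apoptotic. Tubulin, mitochondrial-mass and membrane-permeability phenotypes are per cents of the healthy-nucleus cells.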

[1] = 12 h, 1 µM, compound concentration 1 uM, replicate 1
[2] = 12 h, 1 µM, compound concentration 1 uM, replicate 2
[3] = 12 h, 10 µM, compound concentration 10 uM, replicate 1
[4] = 12 h, 10 µM, compound concentration 10 uM, replicate 2
[5] = 24 h, 1 µM, compound concentration 1 uM, replicate 1
[6] = 24 h, 1 µM, compound concentration 1 uM, replicate 2
[7] = 24 h, 10 µM, compound concentration 10 uM, replicate 1
[8] = 24 h, 10 µM, compound concentration 10 uM, replicate 2
[9] = 48 h, 1 µM, compound concentration 1 uM, replicate 1
[10] = 48 h, 1 µM, compound concentration 1 uM, replicate 2
[11] = 48 h, 10 µM, compound concentration 10 uM, replicate 1
[12] = 48 h, 10 µM, compound concentration 10 uM, replicate 2

O=C(NCCN1CCC(n2c(=O)[nH]c3cc(Cl)ccc32)CC1)c1ccc(F)cc1 [HALOPEMIDE]
Population Apoptotic (%) [1]: 46% | Population Fragmented Nuclei (%) [1]: 5% | Population Healthy Nuclei (%) [1]: 81% | Population Hoechst High Intensity Objects (%) [1]: 7% | Population Membrane Permeable-Phenotype (%) [1]: 0% | Population Mitochondria Different-Phenotype (%) [1]: 54% | Population Mitotic Cells (%) [1]: 53% | Population Normal (%) [1]: 92% | Population Pyknosed Nuclei (%) [1]: 13% | Population Tubulin-Different-Phenotype (%) [1]: 42% | Total Cell Count [1]: 334 | Population Apoptotic (%) [2]: 43% | Population Healthy Nuclei (%) [2]: 79% | Population Hoechst High Intensity Objects (%) [2]: 10% | Population Mitochondria Different-Phenotype (%) [2]: 62% | Population Mitotic Cells (%) [2]: 56% | Population Normal (%) [2]: 89% | Population Pyknosed Nuclei (%) [2]: 15% | Population Tubulin-Different-Phenotype (%) [2]: 29% | Total Cell Count [2]: 373 | Population Apoptotic (%) [3]: 39% | Population Fragmented Nuclei (%) [3]: 5% | Population Healthy Nuclei (%) [3]: 74% | Population Hoechst High Intensity Objects (%) [3]: 14% | Population Membrane Permeable-Phenotype (%) [3]: 0% | Population Mitochondria Different-Phenotype (%) [3]: 76% | Population Mitotic Cells (%) [3]: 60% | Population Normal (%) [3]: 85% | Population Pyknosed Nuclei (%) [3]: 20% | Population Tubulin-Different-Phenotype (%) [3]: 68% | Total Cell Count [3]: 460 | Population Apoptotic (%) [4]: 65% | Population Fragmented Nuclei (%) [4]: 6% | Population Healthy Nuclei (%) [4]: 72% | Population Hoechst High Intensity Objects (%) [4]: 13% | Population Membrane Permeable-Phenotype (%) [4]: 1% | Population Mitochondria Different-Phenotype (%) [4]: 84% | Population Mitotic Cells (%) [4]: 34% | Population Normal (%) [4]: 86% | Population Pyknosed Nuclei (%) [4]: 21% | Population Tubulin-Different-Phenotype (%) [4]: 59% | Total Cell Count [4]: 319 | Population Apoptotic (%) [5]: 40% | Population Fragmented Nuclei (%) [5]: 7% | Population Healthy Nuclei (%) [5]: 79% | Population Hoechst High Intensity Objects (%) [5]: 3% | Population Membrane Permeable-Phenotype (%) [5]: 1% | Population Mitochondria Different-Phenotype (%) [5]: 35% | Population Mitotic Cells (%) [5]: 59% | Population Normal (%) [5]: 96% | Population Pyknosed Nuclei (%) [5]: 12% | Population Tubulin-Different-Phenotype (%) [5]: 24% | Total Cell Count [5]: 471 | Population Fragmented Nuclei (%) [6]: 9% | Population Hoechst High Intensity Objects (%) [6]: 6% | Population Membrane Permeable-Phenotype (%) [6]: 0% | Population Mitochondria Different-Phenotype (%) [6]: 37% | Population Normal (%) [6]: 93% | Population Pyknosed Nuclei (%) [6]: 11% | Population Tubulin-Different-Phenotype (%) [6]: 21% | Total Cell Count [6]: 508 | Population Apoptotic (%) [7]: 27% | Population Fragmented Nuclei (%) [7]: 8% | Population Healthy Nuclei (%) [7]: 72% | Population Hoechst High Intensity Objects (%) [7]: 8% | Population Membrane Permeable-Phenotype (%) [7]: 1% | Population Mitochondria Different-Phenotype (%) [7]: 63% | Population Mitotic Cells (%) [7]: 72% | Population Normal (%) [7]: 91% | Population Pyknosed Nuclei (%) [7]: 19% | Population Tubulin-Different-Phenotype (%) [7]: 64% | Total Cell Count [7]: 580 | Population Apoptotic (%) [8]: 64% | Population Fragmented Nuclei (%) [8]: 9% | Population Healthy Nuclei (%) [8]: 70% | Population Membrane Permeable-Phenotype (%) [8]: 0% | Population Mitochondria Different-Phenotype (%) [8]: 78% | Population Mitotic Cells (%) [8]: 35% | Population Pyknosed Nuclei (%) [8]: 20% | Population Tubulin-Different-Phenotype (%) [8]: 62% | Total Cell Count [8]: 361 | Population Apoptotic (%) [9]: 30% | Population Fragmented Nuclei (%) [9]: 13% | Population Healthy Nuclei (%) [9]: 79% | Population Hoechst High Intensity Objects (%) [9]: 1% | Population Membrane Permeable-Phenotype (%) [9]: 1% | Population Mitochondria Different-Phenotype (%) [9]: 21% | Population Mitotic Cells (%) [9]: 69% | Population Normal (%) [9]: 98% | Population Pyknosed Nuclei (%) [9]: 6% | Population Tubulin-Different-Phenotype (%) [9]: 16% | Total Cell Count [9]: 841 | Population Apoptotic (%) [10]: 28% | Population Hoechst High Intensity Objects (%) [10]: 3% | Population Membrane Permeable-Phenotype (%) [10]: 0% | Population Mitotic Cells (%) [10]: 71% | Population Normal (%) [10]: 96% | Population Pyknosed Nuclei (%) [10]: 7% | Population Tubulin-Different-Phenotype (%) [10]: 10% | Total Cell Count [10]: 675 | Population Apoptotic (%) [11]: 37% | Population Fragmented Nuclei (%) [11]: 14% | Population Healthy Nuclei (%) [11]: 72% | Population Hoechst High Intensity Objects (%) [11]: 8% | Population Membrane Permeable-Phenotype (%) [11]: 1% | Population Mitochondria Different-Phenotype (%) [11]: 57% | Population Mitotic Cells (%) [11]: 62% | Population Normal (%) [11]: 91% | Population Pyknosed Nuclei (%) [11]: 12% | Population Tubulin-Different-Phenotype (%) [11]: 55% | Total Cell Count [11]: 706 | Population Apoptotic (%) [12]: 60% | Population Healthy Nuclei (%) [12]: 74% | Population Hoechst High Intensity Objects (%) [12]: 6% | Population Mitochondria Different-Phenotype (%) [12]: 64% | Population Mitotic Cells (%) [12]: 40% | Population Normal (%) [12]: 93% | Population Pyknosed Nuclei (%) [12]: 11% | Total Cell Count [12]: 531
